# Measurements as given in paper PMC6591795 (ChemistryOpen, 2019).
# Like-named read-outs stand apart in the source and are kept apart here.
# How the values were obtained:
# [1] = molecular target: T1, GTB (Homo sapiens, UniProt P16442, G235S/G268A/L266M/R176G); details: read-out: KD from ITC; UDP binding to GTB:H-Dis; cited from earlier work
# T1 sequence (P16442 64-354 R176G/G235S/L266M/G268A limits assumed): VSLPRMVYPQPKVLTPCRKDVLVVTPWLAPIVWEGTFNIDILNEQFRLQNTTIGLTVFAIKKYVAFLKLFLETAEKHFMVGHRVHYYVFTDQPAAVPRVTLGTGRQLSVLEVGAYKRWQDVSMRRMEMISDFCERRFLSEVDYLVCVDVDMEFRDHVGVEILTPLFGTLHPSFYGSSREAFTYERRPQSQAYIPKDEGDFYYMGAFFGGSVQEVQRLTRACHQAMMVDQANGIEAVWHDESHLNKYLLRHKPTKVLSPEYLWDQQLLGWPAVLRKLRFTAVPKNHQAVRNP
# [2] = molecular target: T1, GTB; assay: methyl TROSY CSP titration, TITAN lineshape analysis; assay type: binding; details: for Kd: K D
# Outline: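 Enzyme expressed in D₂O-based M9 minimal medium with ¹³C-methyl precursors, IPTG-induced, and purified by cation-exchange and UDP-affinity chromatography. Ligand titrated at constant protein concentration, with a 2D [¹³C,¹H] HMQC at each point. Kd and koff from a global multi-peak TITAN two-state fit; apo parameters fixed from the ligand-free spectrum; 200-run bootstrap residual resampling.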
# [3] = GTB in presence of saturating B-Tris
# [4] = GTB in presence of saturating H-Dis
# [5] = GTB in presence of saturating H-Tris I
# [6] = GTB in presence of saturating H-Tris II
# [7] = GTB in presence of saturating H-Tris III
# [8] = GTB in presence of saturating H-Tris IV
# [9] = GTB in presence of saturating H-Tris V
# [10] = GTB in presence of saturating H-Tris VI
# [11] = apo GTB, donor-type ligands, Mg2+, 298 K
structure (smiles),measurement,setting,value
"O=c1ccn([C@@H]2O[C@H](COP(=O)(O)OP(=O)(O)O)[C@@H](O)[C@H]2O)c(=O)[nH]1 [UDP, uridine diphosphate]",Kd,[1],27 µM
same,koff,[2]; [3],18 ± 1 s⁻¹
same,kon,[2]; [3],28000 M⁻¹ s⁻¹
same,koff,[2]; [4],2.6 ± 0.3 s⁻¹
same,kon,[2]; [4],25000 M⁻¹ s⁻¹
same,off-rate constant koff,"[2]; GTB in presence of saturating H-Dis, from titration analysis (Table 3)",2.6 Hz
same,koff,[2]; [5],2.2 ± 0.2 s⁻¹
same,kon,[2]; [5],58000 M⁻¹ s⁻¹
same,koff,[2]; [6],1.7 ± 0.3 s⁻¹
same,kon,[2]; [6],280000 M⁻¹ s⁻¹
same,koff,[2]; [7],3.6 ± 0.5 s⁻¹
same,kon,[2]; [7],120000 M⁻¹ s⁻¹
same,koff,[2]; [8],12 ± 1 s⁻¹
same,kon,[2]; [8],190000 M⁻¹ s⁻¹
same,koff,[2]; [9],3.4 ± 0.3 s⁻¹
same,kon,[2]; [9],120000 M⁻¹ s⁻¹
same,koff,[2]; [10],2.2 ± 0.2 s⁻¹
same,kon,[2]; [10],69000 M⁻¹ s⁻¹
same,kon multiplied by the UDP concentration (comparable to kAB),"[2]; GTB saturated with H-Dis, kon=2.5×10^4 M^−1s^−1 times 250 μM UDP",ca. 6.3 Hz
same,Kd,[2]; [3],660 ± 10 µM
same,Kd,[2]; [4],103 ± 2 µM
same,Kd,[2]; [5],38 ± 1 µM
same,Kd,[2]; [6],6 ± 1 µM
same,Kd,[2]; [7],29 ± 1 µM
same,Kd,[2]; [8],65 ± 2 µM
same,Kd,[2]; [9],31 ± 1 µM
same,Kd,[2]; [10],32 ± 1 µM
same,Kd,[2]; [11],161 ± 3 µM
same,koff,[2]; [11],243 ± 7 s⁻¹
same,kon,[2]; [11],1.5e+06 M⁻¹ s⁻¹
